In the RNAGym collection of RNA variant scans (doi:10.1126/science.aae0568):
Variants at the floor of the assay were thinned out.

B1: tRNA (parent)
chain: GUUCCGUUGGCGUAAUGGUAACGCGUCUCCCUCCUAAGGAGAAGACUGCGGGUUCGAGUCCCGUACGGAACG

Variants of: B1
Experiment: yeast fitness relative to wild type (ratio to wild type); higher = fitter; tRNA-Arg(CCU), competitive growth, 37 C, YPD
In short: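 Changes in genotype frequencies gave Darwinian fitness relative to wild type. Frequencies were read by 100-nucleotide paired-end sequencing of gene amplicons before and after pooled Saccharomyces cerevisiae strains, carrying tRNA-Arg(CCU) gene variants at the native locus, were competed in YPD at 37°C for 24 hours in six replicates. A genotype was kept only with ≥ 100 starting reads, and estimates < 0.5 were set to 0.5.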

| Variant | yeast fitness |
| --- | --- |
| C31U A42U | 0.957 |
| C31U A40U U59C A70U | ≤ 0.5 |
| C31U U47G G58C C62U | 0.552 |
| C31U G50C | 0.955 |
| C31U A40G G63A A70U | ≤ 0.5 |
| C31U C49G A69C | 0.636 |
| C31U C46G G50U C61U | ≤ 0.5 |
| C31U A37U C46A C49A C55A C66G | 0.663 |
| C31U C62G | 0.949 |
| C31U C62A | 0.776 |
| C31U C62U | 0.907 |
| C31U U32G | 0.662 |
| C31U U32A | 0.661 |
| C31U A45U A69U | 1 |
| C31U C46A A69C | 0.757 |
| C31U C61A A69U | 0.633 |
| C31U C61A A69C | 0.597 |
| C31U C33A A69U | ≤ 0.5 |
| C31U C33A C46A | 0.596 |
| C31U G52C A57C | ≤ 0.5 |
| C31U G48A G56U A65G | ≤ 0.5 |
| C31U U47A C61U A70C | ≤ 0.5 |
| C31U A37U | 0.744 |
| C31U A37G | 0.69 |

| Variant | yeast fitness |
| --- | --- |
| C31U A37C A43U G50C A57G | 0.586 |
| C31U A36U A69C | 0.591 |
| C31U C33G C49A G51A | 0.563 |
| C31U G48A C61G C62A | 0.602 |
| C31U A43G C66U | 0.724 |
| C31U G44A C46U | 0.629 |
| C31U U35A A37G A40C U47C U64G | 0.512 |
| C31U G44A A45U A57G | 0.537 |
| C31U G63A | 1.14 |
| C31U A36C A45C C61G | ≤ 0.5 |
| C31U G68U | 0.846 |
| C31U G38C G51A G56A | 0.543 |
| C31U G68U A69U | 0.615 |
| C31U A65U G68U | 0.699 |
| C31U A40C C46G | 0.744 |
| C31U A40U A70U | 0.7 |
| C31U A37G A45C A70C | ≤ 0.5 |
| C31U C66U A69U | 0.807 |
| C31U C33A C62U | ≤ 0.5 |
| C31U A43U G48A A57U G67C | ≤ 0.5 |
| C31U C33G A65C G68A A69U | ≤ 0.5 |
| C31U C33G C61A | 0.65 |
| C31U A40G A42C G44A A45U | ≤ 0.5 |
| C31U U47G G67C | ≤ 0.5 |

| Variant | yeast fitness |
| --- | --- |
| C31U U32C G41C G68U | ≤ 0.5 |
| C31U C61G | 0.707 |
| C31U C61A | 0.726 |
| C31U C61U | 0.93 |
| C31U C66U G67A | 0.596 |
| C31U A40U | 0.975 |
| C31U A40C | 0.937 |
| C31U A40G | 0.786 |
| C31U A43U G48A U53A | 0.587 |
| C31U C49U C60A G63C | ≤ 0.5 |
| C31U C34U A57C | ≤ 0.5 |
| C31U C46G A69U | 0.731 |
| C31U A40G A70U | 0.55 |
| C31U A36G | 0.857 |
| C31U A36U | 0.591 |
| C31U A40U C66A | ≤ 0.5 |
| C31U U32A C61U | 0.627 |
| C31U A40G C61G | ≤ 0.5 |
| C31U U32A U35C | 0.593 |
| C31U A45C U47C A70U | ≤ 0.5 |
| C31U C46U G51A A65C | 0.643 |
| C31U G44C | 0.826 |
| C31U A43G U53C | 0.513 |
| C31U A42C G67A | 0.628 |

| Variant | yeast fitness |
| --- | --- |
| C31U G44A A45U U47C | 0.607 |
| C31U G63A A69C | 0.748 |
| C31U C34G A42C U47G A65C C66U | ≤ 0.5 |
| C31U A37G C62G | 0.517 |
| C31U C60G G67A | ≤ 0.5 |
| C31U A36U G51A A70U | 0.693 |
| C31U C34A A45U C61U | ≤ 0.5 |
| C31U G38A | 0.81 |
| C31U C34A A36G G38C G51A | ≤ 0.5 |
| C31U A37C A43U G50C A69U | ≤ 0.5 |
| C31U A57C G58A A69G | 0.554 |
| C31U A42U A70U | 1.14 |
| C31U U35C U47A | ≤ 0.5 |
| C31U C33U A37G U59A U64G | 0.525 |
| C31U G48A A65G | 0.917 |
| C31U C49U | 1.04 |
| C31U A45U C55U | ≤ 0.5 |
| C31U A42C G44A A45U | 0.55 |
| C31U C49U C66A G67A | ≤ 0.5 |
| C31U A40C G56A A57U | ≤ 0.5 |
| C31U A37G A45C C62G | 0.593 |
| C31U A42G C62U | 0.583 |
| C31U A36G A45U | 0.593 |
| C31U U32A U35C A65G | ≤ 0.5 |

| Variant | yeast fitness |
| --- | --- |
| C31U A36U A45C C46G G48C | 0.53 |
| C31U G58A U59A | 0.672 |
| C31U C61U C66A | ≤ 0.5 |
| C31U C49G C60A | ≤ 0.5 |
| C31U A36C G38A | 0.558 |
| C31U G58A A65G | 0.73 |
| C31U A36G A57U | ≤ 0.5 |
| C31U G52C | 0.661 |
| C31U C55G U59A | ≤ 0.5 |
| C31U U35C A40G | ≤ 0.5 |
| C31U A43U G48A U53A C62U | ≤ 0.5 |
| C31U A37C U64A | ≤ 0.5 |
| C31U G67U | 0.952 |
| C31U G67A | 0.97 |
| C31U G44C A69U | 0.634 |
| C31U G44C A69C | 0.585 |
| C31U C66U | 1.03 |
| C31U G39A A57C | ≤ 0.5 |
| C31U C49G G52A C62U | ≤ 0.5 |
| C31U C33U A37C C55U | ≤ 0.5 |
| C31U A69G | 0.924 |
| C31U A69U | 0.999 |
| C31U G38A A40C G68C A70U | ≤ 0.5 |
| C31U G48C A69C | 0.67 |

| Variant | yeast fitness |
| --- | --- |
| C31U G41A | 0.959 |
| C31U C60A A69U | 0.506 |
| C31U A42G G50A | 0.629 |
| C31U C33U A42C C49U | ≤ 0.5 |
| C31U C34A A40G U59A | 0.566 |
| C31U G58A | 0.965 |
| C31U C60A | 0.563 |
| C31U C60G | 0.696 |
| C31U C46G C55U | 0.542 |
| C31U C33A G50A A65G | ≤ 0.5 |
| C31U A45G | 0.932 |
| C31U C46U | 1.02 |
| C31U A36U A43C C55G | ≤ 0.5 |
| C31U C49G C61A | ≤ 0.5 |
| C31U A65U | 0.955 |
| C31U C34A A36G G38C A69U | ≤ 0.5 |
| C31U C34G | 0.591 |
| C31U C34U | 0.748 |
| C31U G58A C66U | 0.73 |
| C31U U32C C34U A57C | ≤ 0.5 |
| C31U A43U | 1.11 |
| C31U A43C | 1.17 |
| C31U A43C U54C A65C | ≤ 0.5 |
| C31U A37U C60G | ≤ 0.5 |

| Variant | yeast fitness |
| --- | --- |
| C31U U35C | 0.851 |
| C31U A57G | 1.06 |
| C31U A57U | 0.619 |
| C31U U47C | 0.934 |
| C31U A36U A45C C62U | ≤ 0.5 |
| C31U C34A C61G | ≤ 0.5 |
| C31U A70G | 1.1 |
| C31U C33A | 0.585 |
| C31U A45U G56C | ≤ 0.5 |
| C31U A45U C46G | 0.94 |
| C31U C34A A40G | ≤ 0.5 |
| C31U C49U C61G | 0.638 |
| C31U A40G U54C A70U | 0.527 |
| C31U G41C A43C G48A C60G | ≤ 0.5 |
| C31U C46A A65C | 0.73 |
| C31U C46A G58C | 0.645 |
| C31U A37C G63A | ≤ 0.5 |
| C31U A40C A65C | 0.817 |
| C31U A40G C46G A65G | ≤ 0.5 |
| C31U C55G | 0.629 |
| C31U C55U | 0.72 |
| C31U A37G U54A | ≤ 0.5 |
| C31U U32G C33G | 0.591 |
